Source: ChEMBL document CHEMBL3877254, “Tetracyclic indolines as a novel class of β-lactam-selective resistance-modifying agent for MRSA” (Eur J Med Chem, 2017)
In brackets after ≈: the same amount, converted by molar mass.

Tests used:
[1] = Cytotoxicity against human HeLa cells after 24 hrs by CellTiter-Glo luminescent cell viability assay; assay type: toxicity, cell-based
Outline: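 HeLa cells seeded at 20 000 cells/well in DMEM with 10% FCS and 1% penicillin/streptomycin, grown 16 h at 37 °C in 5% CO2. Medium then replaced and compounds added in DMSO (1 μL per 100 μL), final 0.5–32 μg/mL, triplicate. After 24 h at 37 °C, plates equilibrated to room temperature and CellTiter-Glo luminescence read.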

[2] = test system: Staphylococcus aureus; assay: Antibacterial activity against methicillin-resistant Staphylococcus aureus NRS100 after 18 hrs by broth microdilution method
[3] = test system: Staphylococcus aureus; assay: (§1) Potentiation of amoxicillin/clavulanic acid-induced antibacterial activity against methicillin-resistant Staphylococcus aureus NRS100 assessed as compound concentration required in combination with amoxicillin/clavulanic acid to return MRSA sensitive concentration below 4 ug/ml after overnight incubation; assay type: functional
Outline: (§2)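 Antibiotic held at fixed final level in MHB (amoxicillin/clavulanic acid 4/2 μg/mL; cefazolin 8 μg/mL); test compound (10 mg/mL DMSO stock) 2-fold serially diluted from 64 μg/mL top; final inoculum OD600 0.001; overnight at 37 °C with shaking; MRC = lowest compound concentration with no visible growth.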

[4] = test system: Staphylococcus aureus; assay: Potentiation of cefazolin-induced antibacterial activity against methicillin-resistant Staphylococcus aureus ATCC BAA-44 assessed as compound concentration required in combination with cefazolin to return MRSA sensitive concentration below 8 ug/ml after overnight incubation; assay type: functional; outline: as §2
[5] = test system: Staphylococcus aureus; assay: Antibacterial activity against methicillin-resistant Staphylococcus aureus NRS-46070 after 18 hrs by broth microdilution method
[6] = test system: Staphylococcus aureus; assay: as §1, with “NRS-46070” for “NRS100”; assay type: functional; outline: as §2
[7] = test system: Staphylococcus aureus; assay: Potentiation of cefazolin-induced antibacterial activity against methicillin-resistant Staphylococcus aureus ATCC BAA-44 assessed as fractional inhibitory concentration by checkerboard assay; assay type: functional
Outline: (§3)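 Checkerboard in MRSA; FICI = FICA + FICB, each FIC being the combination concentration (MRC) divided by that agent's MIC alone; FICI <0.5 taken as synergy.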

[8] = test system: Staphylococcus aureus; assay: Antibacterial activity against methicillin-resistant Staphylococcus aureus NRS-45898 after 18 hrs by broth microdilution method
[9] = test system: Staphylococcus aureus; assay: as §1, with “NRS-45898” for “NRS100”; assay type: functional; outline: as §2
[10] = test system: Staphylococcus aureus; assay: Potentiation of amoxicillin/clavulanic acid-induced antibacterial activity against methicillin-resistant Staphylococcus aureus ATCC BAA-44 assessed as fractional inhibitory concentration by checkerboard assay; assay type: functional; outline: as §3
[11] = test system: Staphylococcus aureus; assay: Antibacterial activity against methicillin-resistant Staphylococcus aureus NRS-46231 after 18 hrs by broth microdilution method
[12] = test system: Staphylococcus aureus; assay: as §1, with “NRS-46231” for “NRS100”; assay type: functional; outline: as §2
[13] = test system: Staphylococcus aureus; assay: Potentiation of cefazolin-induced antibacterial activity against methicillin-resistant Staphylococcus aureus ATCC BAA-44 assessed as fold reduction in cefazolin MIC at 20 uM after 18 hrs by broth microdilution method; assay type: functional
[14] = test system: Staphylococcus aureus; assay: Potentiation of streptomycin-induced antibacterial activity against methicillin-resistant Staphylococcus aureus ATCC BAA-44 assessed as fold reduction in streptomycin MIC at 20 uM after 18 hrs by broth microdilution method; assay type: functional
[15] = test system: Staphylococcus aureus; assay: Potentiation of ciprofloxacin-induced antibacterial activity against methicillin-resistant Staphylococcus aureus ATCC BAA-44 assessed as fold reduction in ciprofloxacin MIC at 20 uM after 18 hrs by broth microdilution method; assay type: functional
[16] = test system: Staphylococcus aureus; assay: Potentiation of gentamycin-induced antibacterial activity against methicillin-resistant Staphylococcus aureus ATCC BAA-44 assessed as fold reduction in gentamycin MIC at 20 uM after 18 hrs by broth microdilution method; assay type: functional
[17] = test system: Staphylococcus aureus; assay: Potentiation of tetracycline-induced antibacterial activity against methicillin-resistant Staphylococcus aureus ATCC BAA-44 assessed as fold reduction in tetracycline MIC at 20 uM after 18 hrs by broth microdilution method; assay type: functional
[18] = test system: Staphylococcus aureus; assay: Potentiation of erythromycin-induced antibacterial activity against methicillin-resistant Staphylococcus aureus ATCC BAA-44 assessed as fold reduction in erythromycin MIC at 20 uM after 18 hrs by broth microdilution method; assay type: functional
[19] = test system: Staphylococcus aureus; assay: Potentiation of amoxicillin/clavulanic acid-induced antibacterial activity against methicillin-resistant Staphylococcus aureus ATCC BAA-44 assessed as fold reduction in amoxicillin/clavulanic acid MIC at 20 uM after 18 hrs by broth microdilution method; assay type: functional
[20] = test system: Staphylococcus aureus; assay: Potentiation of oxacillin-induced antibacterial activity against methicillin-resistant Staphylococcus aureus ATCC BAA-44 assessed as fold reduction in oxacillin MIC at 20 uM after 18 hrs by broth microdilution method; assay type: functional
[21] = test system: Staphylococcus aureus; assay: Potentiation of clindamycin-induced antibacterial activity against methicillin-resistant Staphylococcus aureus ATCC BAA-44 assessed as fold reduction in ciprofloxacin MIC at 20 uM after 18 hrs by broth microdilution method; assay type: functional
[22] = test system: Staphylococcus aureus; assay: Potentiation of daptomycin-induced antibacterial activity against methicillin-resistant Staphylococcus aureus ATCC BAA-44 assessed as fold reduction in daptomycin MIC at 20 uM after 18 hrs by broth microdilution method; assay type: functional
[23] = test system: Staphylococcus aureus; assay: Potentiation of meropenem-induced antibacterial activity against methicillin-resistant Staphylococcus aureus ATCC BAA-44 assessed as fold reduction in meropenem MIC at 20 uM after 18 hrs by broth microdilution method; assay type: functional
[24] = test system: Staphylococcus aureus; assay: Potentiation of methicillin-induced antibacterial activity against methicillin-resistant Staphylococcus aureus ATCC BAA-44 assessed as fold reduction in methicillin MIC at 20 uM after 18 hrs by broth microdilution method; assay type: functional

SMILES	GI50 at 24 h [1] [µg/mL]	MIC [2] [µg/mL]	MRC [3] [µg/mL]	MRC [4] [µg/mL]	further results
C=C1CCCC[C@@]23N(C(=O)OC)CC[C@@]12c1cc(Cl)ccc1N3C	53 (≈ 153 µM)	> 64	4	8	–
C=C1CCCC[C@@]23N(C(=O)OCC)CC[C@@]12c1c(C)cc(C)cc1N3C	61 (≈ 172 µM)	> 64	2	2	MIC [5]: > 64 µg/mL; MRC [6]: 2 µg/mL; fractional inhibitory concentration index (FICI) [7]: 0.078; MIC [8]: > 64 µg/mL; MRC [9]: 2 µg/mL; fractional inhibitory concentration index (FICI) [10]: 0.127; MIC [11]: > 64 µg/mL; MRC [12]: 2 µg/mL
C=C1CCC[C@@]23N(C(=O)OC)CC[C@@]12c1c(C)cc(C)cc1N3C	40 (≈ 123 µM)	> 64	8	16	–
C=C1CCCC[C@@]23N(CC)CC[C@@]12c1c(C)cc(C)cc1N3C	18 (≈ 58 µM)	> 64	32	8	–
C=C1CCCC[C@@]23N(C(=O)OC)CC[C@@]12c1ccccc1N3C	30 (≈ 96 µM)	> 64	>64	>64	–
C=C1CCCC[C@@]23N(C)CC[C@@]12c1c(C)cc(C)cc1N3C	20 (≈ 67.5 µM)	> 64	16	8	–
C=C1CCCC[C@@]23N(C(=O)OC)CC[C@@]12c1c(C)cc(C)cc1N3CC	30 (≈ 84.6 µM)	> 64	4	2	–
C=C1CCCC[C@@]23N(C(C)=O)CC[C@@]12c1c(C)cc(C)cc1N3C	15 (≈ 46.2 µM)	> 64	32	32	–
C#CCN1c2cc(C)cc(C)c2[C@@]23CCN(C(=O)OC)[C@@]12CCCCC3=C	17 (≈ 46.6 µM)	> 64	64	64	–
C=C1CCC[C@@]23N(C(=O)OCC)CC[C@@]12c1cc(C)ccc1N3C	43 (≈ 132 µM)	> 64	32	64	–
C=C1CCCC[C@]23N(C)c4cc(C)cc(C)c4[C@]12CCN3S(=O)(=O)c1ccc(Cl)cc1	> 64	> 64	>64	>64	–
C=C1CCCC[C@@]23N(C(=O)NCc4ccccc4)CC[C@@]12c1c(C)cc(C)cc1N3C	> 64	> 64	>64	>64	–
C=C1CCCC[C@]23Nc4cc(C)cc(C)c4[C@]12CCN3C(=O)OC	28 (≈ 85.8 µM)	> 64	8	4	–
C=C1CCC[C@@]23N(C(=O)OC)CC[C@@]12c1cc(C)ccc1N3C	15 (≈ 48 µM)	> 64	16	16	–
C=C1CCCC[C@@]23NCC[C@@]12c1c(C)cc(C)cc1N3C	26 (≈ 92.1 µM)	> 64	64	32	–
C=C1CCCC[C@@]23N(C(=N)N)CC[C@@]12c1c(C)cc(C)cc1N3C	19 (≈ 58.6 µM)	> 64	32	16	–
C=C1CCC[C@@]23N(C(=O)OCC)CC[C@@]12c1cc(Cl)ccc1N3C	41 (≈ 118 µM)	> 64	8	16	–
C=C1CCCC[C@@]23N(C(=O)CCC(=O)O)CC[C@@]12c1c(C)cc(C)cc1N3C	> 64	> 64	>64	>64	–
C=C1CCCC[C@@]23N(C(=O)OC(C)(C)C)CC[C@@]12c1c(C)cc(C)cc1N3C	47 (≈ 123 µM)	> 64	4	8	–
C=C1CCCC[C@@]23N(C(N)=O)CC[C@@]12c1c(C)cc(C)cc1N3C	19 (≈ 58.4 µM)	> 64	64	64	–
C=C1CCCC[C@@]23N(C(=O)OC)CC[C@@]12c1cc(C)ccc1N3C	27 (≈ 82.7 µM)	> 64	4	8	–
C=C1CCCC[C@@]23N(C(=O)C(F)(F)F)CC[C@@]12c1c(C)cc(C)cc1N3C	> 64	> 64	>64	>64	–
C=C1CCCC[C@@]23N(C(=O)OCC)CC[C@@]12c1cc(F)c(OC)cc1N3C	> 64	> 64	>64	>64	–
C=C1CCC[C@@]23N(C(=O)OC)CC[C@@]12c1cc(Cl)ccc1N3C	41 (≈ 123 µM)	> 64	8	16	–
C=C1CCCC[C@@]23N(C(=O)OCC)CC[C@@]12c1cc(F)ccc1N3C	> 64	> 64	>64	>64	–
C=C1CCCC[C@@]23N(C(=O)OCc4ccccc4)CC[C@@]12c1c(C)cc(C)cc1N3C	> 64	> 64	64	>64	–
C=C1CCCC[C@@]23N(C(=O)OC)CC[C@@]12c1c(C)cc(C)cc1N3C	20 (≈ 58.7 µM)	> 64	16	16	fold change (FC) [13]: 16; fold change (FC) [14]: 1; fold change (FC) [15]: 2; fold change (FC) [16]: 1; fold change (FC) [17]: 2; fold change (FC) [18]: 1; fold change (FC) [19]: 8; fold change (FC) [20]: 8; fold change (FC) [21]: 1; fold change (FC) [22]: 1; fold change (FC) [23]: 16; fold change (FC) [24]: 16
C=C1CCCC[C@@]23N(C(=O)NCC)CC[C@@]12c1c(C)cc(C)cc1N3C	51 (≈ 144 µM)	> 64	>64	>64	–
